The results in this text go back to ChEMBL document CHEMBL1148755, “Structural analogues of smoothened intracellular loops as potent inhibitors of Hedgehog pathway and cancer cell growth” (J Med Chem, 2007).

Square brackets hold non-standard residues; d marks the D form. Peptide text beside a SMILES is read from it. * marks the point of attachment. Palmitoyl = CCCCCCCCCCCCCCCC(=O)*; Myristoyl = CCCCCCCCCCCCCC(=O)*; Nle = CCCC[C@H](N)C(=O)O

This experiment concerns SK-MEL-2. The experiment can be described thus: Growth inhibition of SK-Mel2 melanoma cells after 48 hrs by MTT assay. The format is functional, cell-based, Homo sapiens. The note with it: Homo sapiens, SK-MEL-2, 48 h. The method, boiled down: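 Cells seeded at 200-400 per well in DMEM with 10% FBS and left to attach for 24 h. The next day, inhibitor in medium at 2× was added in an equal volume, and cells were incubated 48 h in a CO2 incubator. Reference plates were read at time of addition for T0 density. MTT staining was read as absorbance at 544 nm and compared with untreated control cells.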
(Tetrazolium assays rely on reduction of a dye to a coloured formazan, in cell work by metabolically active cells.)
By IC50 is commonly meant the concentration that gives 50% inhibition. Compound `CCCCCCCCCCCCCCCC(=O)NCCCC[C@H](NC(=O)[C@H](Cc1ccc(O)cc1)NC(=O)[C@H](CO)NC(=O)[C@@H](NC(=O)[C@H](CCCCN)NC(=O)CNC(=O)[C@H](CO)NC(=O)[C@H](CC(C)C)NC(=O)[C@@H]1CCCN1C(=O)[C@H](CCC(N)=O)NC(=O)[C@H](Cc1ccc(O)cc1)NC(=O)[C@@H](NC(=O)[C@@H](NC(=O)CNC(C)=O)[C@@H](C)O)[C@@H](C)O)[C@@H](C)O)C(=O)O` (Ac-GTTYQPLSGKTSYK(Palmitoyl)-OH) showed an IC50 of 2700 nM.
The value for `CCCCCCCCCCCCCCCC(=O)N[C@@H](CCCNC(=N)N)C(=O)NCC(=O)N[C@H](C(=O)N[C@@H](CCSC)C(=O)N[C@H](C(=O)N[C@@H](CC(C)C)C(=O)N[C@@H](Cc1ccccc1)C(=O)N[C@@H](CO)C(=O)N[C@H](C(=O)N[C@@H](CCCCN)C(=O)N[C@@H](CO)C(=O)N[C@@H](CC(N)=O)C(=O)N[C@@H](Cc1c[nH]cn1)C(=O)N1CCC[C@H]1C(=O)NCC(=O)N[C@@H](CC(C)C)C(=O)N[C@@H](CC(C)C)C(=O)N[C@@H](CO)C(=O)N[C@@H](CCC(=O)O)C(=O)N[C@@H](CCCCN)C(=O)N[C@@H](C)C(=O)O)[C@@H](C)CC)[C@@H](C)O)C(C)C` (Palmitoyl-RGVMTLFSIKSNHPGLLSEKA-OH) was 500 nM.
Compound `CCCCCCCCCCCCCCCC(=O)N[C@@H](CCCNC(=N)N)C(=O)NCC(=O)N[C@H](C(=O)N[C@@H](CCSC)C(=O)N[C@H](C(=O)N[C@@H](CC(C)C)C(=O)N[C@@H](Cc1ccccc1)C(=O)N[C@@H](CO)C(=O)N[C@H](C(=O)N[C@@H](CCCCN)C(=O)N[C@@H](CO)C(=O)N[C@@H](CC(N)=O)C(=O)N[C@@H](Cc1c[nH]cn1)C(=O)N1CCC[C@H]1C(=O)NCC(=O)N[C@@H](CC(C)C)C(=O)N[C@@H](CC(C)C)C(=O)N[C@@H](CO)C(=O)O)[C@@H](C)CC)[C@@H](C)O)C(C)C` (Palmitoyl-RGVMTLFSIKSNHPGLLS-OH) gave a 50% inhibitory concentration (IC50) of 500 nM.
`CCCCCCCCCCCCCCCC(=O)N[C@@H](CCCNC(=N)N)C(=O)NCC(=O)N[C@H](C(=O)N[C@@H](CCSC)C(=O)N[C@H](C(=O)N[C@@H](CC(C)C)C(=O)N[C@@H](Cc1ccccc1)C(=O)N[C@@H](CO)C(=O)N[C@H](C(=O)N[C@@H](CCCCN)C(=O)N[C@@H](CO)C(=O)N[C@@H](CC(N)=O)C(=O)N[C@@H](Cc1c[nH]cn1)C(=O)O)[C@@H](C)CC)[C@@H](C)O)C(C)C` (Palmitoyl-RGVMTLFSIKSNH-OH): the IC50 turned out to be 950 nM.
In turn, `CCCCCCCCCCCCCCCC(=O)N[C@@H](CC(C)C)C(=O)N[C@H](C(=O)N[C@@H](Cc1ccc(O)cc1)C(=O)N[C@@H](C)C(=O)N[C@@H](Cc1c[nH]c2ccccc12)C(=O)N[C@@H](Cc1cnc[nH]1)C(=O)N[C@H](C(=O)N[C@@H](CO)C(=O)N[C@@H](Cc1ccccc1)C(=O)N[C@@H](CCCCN)C(=O)N[C@@H](C)C(=O)N[C@@H](CC(C)C)C(=O)O)[C@@H](C)O)[C@@H](C)O` (Palmitoyl-LTYAWHTSFKAL-OH) had an IC50 of 80 nM.
Consider `CCCC[C@H](NC(=O)[C@H](CCCNC(=N)N)NC(=O)[C@H](CCCNC(=N)N)NC(=O)[C@H](CC(N)=O)NC(=O)[C@@H]1CCCN1C(=O)[C@H](Cc1ccccc1)NC(=O)[C@H](Cc1c[nH]c2ccccc12)NC(=O)[C@@H](NC(=O)[C@H](CCCCN)NC(=O)[C@@H](NC(=O)[C@H](CCC(N)=O)NC(=O)[C@@H](N)CCCNC(=N)N)[C@@H](C)CC)[C@@H](C)CC)C(=O)N[C@@H](CCCCN)C(=O)N[C@@H](Cc1c[nH]c2ccccc12)C(=O)N[C@@H](CCCCN)C(=O)N[C@@H](CCCCN)C(=O)N[C@@H](CC(C)C)C(=O)N[C@H](C(=O)N[C@@H](Cc1ccc(O)cc1)C(=O)N[C@@H](C)C(=O)N[C@@H](Cc1c[nH]c2ccccc12)C(=O)N[C@@H](Cc1cnc[nH]1)C(=O)N[C@H](C(=O)N[C@@H](CO)C(=O)N[C@@H](Cc1ccccc1)C(=O)N[C@@H](CCCCN)C(=O)N[C@@H](C)C(=O)N[C@@H](CC(C)C)C(=O)O)[C@@H](C)O)[C@@H](C)O` (H-RQIKIWFPNRR[Nle]KWKKLTYAWHTSFKAL-OH), for which the IC50 was above 15000 nM.
With H-VWFVVLTYAWHTSFKAL-OH, the IC50 was above 5000 nM.
In the case of `CCCCCCCCCCCCCCCC(=O)N[C@@H](CC(C)C)C(=O)N[C@H](C(=O)N[C@@H](Cc1ccc(O)cc1)C(=O)N[C@@H](C)C(=O)N[C@@H](Cc1c[nH]c2ccccc12)C(=O)N[C@@H](Cc1cnc[nH]1)C(=O)N[C@H](C(=O)N[C@@H](CO)C(=O)N[C@@H](Cc1ccccc1)C(=O)N[C@@H](CCCCN)C(=O)N[C@@H](C)C(=O)N[C@@H](CC(C)C)C(=O)NCC(=O)N[C@H](C(=O)N[C@H](C(=O)N[C@@H](Cc1ccc(O)cc1)C(=O)N[C@@H](CCC(N)=O)C(=O)N1CCC[C@H]1C(=O)O)[C@@H](C)O)[C@@H](C)O)[C@@H](C)O)[C@@H](C)O` (Palmitoyl-LTYAWHTSFKALGTTYQP-OH), the IC50 worked out at 300 nM.
Consider `CCCCCCCCCCCCCCCC(=O)N[C@@H](CC(C)C)C(=O)N[C@H](C(=O)N[C@@H](Cc1ccc(O)cc1)C(=O)N[C@@H](C)C(=O)N[C@@H](Cc1c[nH]c2ccccc12)C(=O)N[C@@H](Cc1cnc[nH]1)C(=O)N[C@H](C(=O)N[C@@H](CO)C(=O)N[C@@H](Cc1ccccc1)C(=O)N[C@@H](CCCCN)C(=O)O)[C@@H](C)O)[C@@H](C)O` (Palmitoyl-LTYAWHTSFK-OH), for which the IC50 worked out at 60 nM.
For the compound `CCCCCCCCCCCCCCCC(=O)N[C@@H](CC(C)C)C(=O)N[C@H](C(=O)N[C@@H](Cc1ccc(O)cc1)C(=O)N[C@@H](C)C(=O)N[C@@H](Cc1ccc(C(=O)c2ccccc2)cc1)C(=O)N[C@@H](Cc1cnc[nH]1)C(=O)N[C@H](C(=O)N[C@@H](CO)C(=O)N[C@@H](Cc1ccccc1)C(=O)N[C@@H](CCCCN)C(=O)N[C@@H](C)C(=O)N[C@@H](CC(C)C)C(=O)N[C@H](CCSC(=O)CCCC[C@@H]1SC[C@@H]2NC(=O)N[C@@H]21)C(=O)O)[C@@H](C)O)[C@@H](C)O`, the IC50 is above 15000 nM.
The value for `CCCCCCCCCCCCCCCC(=O)N[C@H](C(=O)N[C@@H](Cc1ccc(O)cc1)C(=O)N[C@@H](C)C(=O)N[C@@H](Cc1c[nH]c2ccccc12)C(=O)N[C@@H](Cc1cnc[nH]1)C(=O)N[C@H](C(=O)N[C@@H](CO)C(=O)N[C@@H](Cc1ccccc1)C(=O)N[C@@H](CCCCN)C(=O)N[C@@H](C)C(=O)N[C@@H](CC(C)C)C(=O)O)[C@@H](C)O)[C@@H](C)O` (Palmitoyl-TYAWHTSFKAL-OH) was 700 nM; that for `CCCCCCCCCCCCCCCC(=O)NCCCC[C@H](NC(=O)[C@H](Cc1ccc(O)cc1)NC(=O)[C@H](CO)NC(=O)[C@@H](NC(=O)[C@H](CCCCN)NC(=O)CNC(=O)[C@H](CO)NC(=O)[C@H](CC(C)C)NC(=O)[C@@H]1CCCN1C(=O)[C@H](CCC(N)=O)NC(=O)[C@H](Cc1ccc(O)cc1)NC(=O)[C@@H](NC(=O)[C@@H](NC(=O)CNC(=O)[C@H](CC(C)C)NC(=O)[C@H](C)NC(=O)[C@H](CCCCN)NC(=O)[C@H](Cc1ccccc1)NC(=O)[C@H](CO)NC(=O)[C@@H](NC(=O)[C@H](Cc1cnc[nH]1)NC(=O)[C@H](Cc1c[nH]c2ccccc12)NC(=O)[C@H](C)NC(=O)[C@H](Cc1ccc(O)cc1)NC(=O)[C@@H](NC(=O)[C@H](CC(C)C)NC(=O)CCCCCCCCCCCCCCC)[C@@H](C)O)[C@@H](C)O)[C@@H](C)O)[C@@H](C)O)[C@@H](C)O)C(=O)O` (Palmitoyl-LTYAWHTSFKALGTTYQPLSGKTSYK(Palmitoyl)-OH) was 50 nM; that for `CCCCCCCCCCCCCC(=O)N[C@@H](CC(C)C)C(=O)N[C@H](C(=O)N[C@@H](Cc1ccc(O)cc1)C(=O)N[C@@H](C)C(=O)N[C@@H](Cc1c[nH]c2ccccc12)C(=O)N[C@@H](Cc1cnc[nH]1)C(=O)N[C@H](C(=O)N[C@@H](CO)C(=O)N[C@@H](Cc1ccccc1)C(=O)N[C@@H](CCCCN)C(=O)N[C@@H](C)C(=O)N[C@@H](CC(C)C)C(=O)O)[C@@H](C)O)[C@@H](C)O` (Myristoyl-LTYAWHTSFKAL-OH) was 200 nM.
In the case of `CCCCCCCCCCCCCCCC(=O)NCCCC[C@H](NC(=O)[C@H](Cc1ccc(O)cc1)NC(=O)[C@H](CO)NC(=O)[C@@H](NC(=O)[C@H](CCCCN)NC(=O)CNC(=O)[C@H](CO)NC(=O)[C@H](CC(C)C)NC(=O)[C@@H]1CCCN1C(=O)[C@H](CCC(N)=O)NC(=O)[C@H](Cc1ccc(O)cc1)NC(=O)[C@@H](NC(=O)[C@@H](NC(=O)CNC(=O)[C@H](CC(C)C)NC(=O)[C@H](C)NC(=O)[C@H](CCCCN)NC(=O)[C@H](Cc1ccccc1)NC(=O)[C@H](CO)NC(=O)[C@@H](NC(=O)[C@H](Cc1cnc[nH]1)NC(=O)[C@H](Cc1c[nH]c2ccccc12)NC(=O)[C@H](C)NC(=O)[C@H](Cc1ccc(O)cc1)NC(C)=O)[C@@H](C)O)[C@@H](C)O)[C@@H](C)O)[C@@H](C)O)C(=O)O` (Ac-YAWHTSFKALGTTYQPLSGKTSYK(Palmitoyl)-OH), the IC50 was determined as 1000 nM.
`CCCCCCCCCCCCCCCC(=O)NCCCC[C@H](NC(=O)[C@H](CCCNC(=N)N)NC(=O)[C@H](CC(C)C)NC(=O)[C@H](CCSC)NC(=O)[C@@H](NC(=O)[C@H](CCC(=O)O)NC(=O)[C@H](CC(N)=O)NC(=O)[C@@H](NC(=O)[C@H](CCCCN)NC(=O)[C@H](CO)NC(=O)[C@H](C)NC(=O)[C@H](C)NC(=O)[C@H](CCCCN)NC(=O)[C@H](CCC(=O)O)NC(=O)[C@H](CO)NC(=O)[C@H](CC(C)C)NC(=O)[C@H](CC(C)C)NC(C)=O)[C@@H](C)CC)[C@@H](C)O)C(=O)O` (stereo in doubt; form 2) gave an IC50 of 1330 nM.
Consider `CCCCCCCCCCCCCCCC(=O)NCCCC[C@H](NC(=O)[C@H](CCCNC(=N)N)NC(=O)[C@H](CC(C)C)NC(=O)[C@H](CCSC)NC(=O)[C@@H](NC(=O)[C@H](CCC(=O)O)NC(=O)[C@H](CC(N)=O)NC(=O)[C@@H](NC(=O)[C@H](CCCCN)NC(=O)[C@H](CO)NC(=O)[C@H](C)NC(=O)[C@H](C)NC(=O)[C@H](CCCCN)NC(=O)[C@H](CCC(=O)O)NC(=O)[C@H](CO)NC(=O)[C@H](CC(C)C)NC(=O)[C@H](CC(C)C)NC(=O)CNC(=O)[C@@H]1CCCN1C(=O)[C@H](Cc1c[nH]cn1)NC(=O)[C@H](CC(N)=O)NC(=O)[C@H](CO)NC(=O)[C@H](CCCCN)NC(=O)[C@@H](NC(=O)[C@H](CO)NC(=O)[C@H](Cc1ccccc1)NC(=O)[C@H](CC(C)C)NC(=O)[C@@H](NC(=O)[C@H](CCSC)NC(=O)[C@@H](NC(=O)CNC(=O)[C@H](CCCNC(=N)N)NC(C)=O)C(C)C)[C@@H](C)O)[C@@H](C)CC)[C@@H](C)CC)[C@@H](C)O)C(=O)O` (Ac-RGVMTLFSIKSNHPGLLSEKAASKINETMLRK(Palmitoyl)-OH), for which 900 nM corresponded to half-maximal inhibition (IC50).
On to H-WFVVLTYAWHTSFKAL-OH, for which the IC50 was above 5000 nM.
